From ChEMBL document CHEMBL1133040, “Activity-guided isolation of constituents of Cerbera manghas with antiproliferative and antiestrogenic activities” (Bioorg Med Chem Lett, 2000)
In brackets after ≈: the same amount, converted by molar mass.

Key:
Type in all cases: functional, cell-based
Col2 = test: Inhibition of Col2 human colon cancer cell proliferation
Method in brief: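 Col2 human colon cancer cells grown in MEME with 10% NAA, antibiotic-antimycotic and 10% FBS at 37 °C, 5% CO2. Exponentially growing cells seeded onto compounds dissolved in DMSO and grown 3 days at 37 °C. Cells TCA-fixed, stained with 0.4% sulforhodamine B in 1% acetic acid, dye solubilized in 0.1 M Tris, A515 read. % growth computed against day-0 and DMSO-control absorbances.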

Ishikawa [1] = test: Antiestrogenic effects in Ishikawa cells; details: Homo sapiens
Ishikawa [2] = test: Inhibition of Ishikawa cell proliferation
Ishikawa [3] = test: Inhibition of antiestrogenic response in Ishikawa cells
[4] = Homo sapiens, Ishikawa, read-out: IC50

Structure (SMILES) | IC50 (Col2) | IC50 (Ishikawa [1]) | IC50 (Ishikawa [2]; ishikawa) | IC50 (Ishikawa [3]; ishikawa) | IC50 (Ishikawa [2]; [4]) | IC50 (Ishikawa [3]; [4])
COc1cc(C[C@H]2COC(c3ccc(O)c(OC)c3)[C@@]2(O)CO)ccc1O (stereo partly drawn) | > 10 µg/mL | > 10 µg/mL | – | – | – | –
CO[C@@H]1[C@@H](O)[C@H](C)O[C@@H](OC2CC[C@@]3(C)[C@H](CC[C@@H]4[C@@H]3C3OC3[C@]3(C)[C@H](C5=CC(=O)OC5)CC[C@]43O)C2)[C@@H]1O (stereo in doubt; 1) | – | – | 0.015 µg/mL (≈ 0.0273 µM) | 0.0042 µg/mL (≈ 0.00765 µM) | – | –
CO[C@@H]1[C@@H](O)[C@H](C)O[C@@H](OC2CC[C@@]3(C)[C@H](CC[C@@H]4[C@@H]3C3OC3[C@]3(C)[C@H](C5=CC(=O)OC5)CC[C@]43O)C2)[C@@H]1O (stereo in doubt; 2) | ≤ 5 µg/mL | ≤ 5 µg/mL | – | – | 0.02 µg/mL (≈ 0.0365 µM) | 0.008 µg/mL (≈ 0.0146 µM)
